Test results as given in ChEMBL document CHEMBL4145622, “Banksialactones and Banksiamarins: Isochromanones and Isocoumarins from an Australian Fungus, Aspergillus banksianus” (2018).
≈ marks a conversion by molar mass, not a printed value. Calls of active or inactive are those of the source. The calls are words filed in the database; no cut-off is given here.

Experiments:
Saccharomyces cerevisiae [1] = experiment: Antifungal activity against Saccharomyces cerevisiae ATCC 9763 after 48 hrs by bromocresol green dye based assay; assay type: functional; conditions: ATCC 9763, 48 h
Procedure, shortened: (§1)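 S. cerevisiae grown 24 h in 1% malt extract broth, 250 rpm, 24 °C, diluted to 0.03 absorbance unit per mL. Inoculated onto compound in malt extract agar with bromocresol green (50 μg/mL). 2-fold series from 100 to 0.05 μg/mL in 1% DMSO. Incubated at 24 °C for 48 h. MIC read visually by blue-to-yellow colour change.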

Escherichia coli = experiment: Antibacterial activity against Escherichia coli ATCC 25922 after 48 hrs by resazurin dye based assay; assay type: functional, organism-based
Procedure, shortened: (§2)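 Bacteria pre-grown 24 h in nutrient broth at 28 °C, 100−250 rpm, diluted to 0.01 absorbance unit per mL. Inoculated into wells of compound dispersed in nutrient agar with resazurin (12.5 μg/mL). Test range 100 to 0.05 μg/mL (2-fold dilutions, 1% DMSO). Incubated 48 h at 28 °C. MIC read visually by blue-to-pink colour change.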

Bacillus spizizenii [2] = experiment: Antibacterial activity against Bacillus subtilis ATCC 6633 after 48 hrs by resazurin dye based assay; assay type: functional; conditions: for MIC: ATCC 6633, 48 h; procedure, shortened: as §2
Candida albicans = experiment: Antifungal activity against Candida albicans ATCC 10231 after 48 hrs by bromocresol green dye based assay; assay type: functional, organism-based
Procedure, shortened: as §1, with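 “C. albicans” for “S. cerevisiae”, “0.005” for “0.03”, “Test range” for “2-fold series from”, “Incubated” for “Incubated at”, “°C,” for “°C for”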

Tritrichomonas suis [3] = experiment: Antiprotozoal activity against Tritrichomonas foetus KV1; assay type: functional
Procedure, shortened: (§3)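 Trophozoites seeded at 4 × 10^4 cells/mL in medium containing tryptone, yeast extract, glucose, L-cysteine, phosphates, ascorbic acid, FeSO4 and 10% newborn calf serum. Compound range 100 to 0.05 μg/mL in 1% DMSO. Plates held anaerobically at 37 °C.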

[4] = (§4) Cytotoxicity against mouse NS1 cells after 48 hrs by resazurin dye based assay; assay type: functional
Procedure, shortened: (§5)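 NS-1 myeloma cells seeded at 50 000 cells/mL in DMEM + 10% FBS + 1% penicillin/streptomycin, 37 °C, 5% CO2. Compound range 100 to 0.05 μg/mL (2-fold dilutions, 1% DMSO). Resazurin (250 μg/mL, 10 μL) added at 48 h, then incubated a further 48 h. MIC end point read visually.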

Mus musculus [5] = organism: Mus musculus; experiment: as §4; assay type: functional; procedure, shortened: as §5
Mus musculus [6] = organism: Mus musculus; experiment: Cytotoxicity against mouse NS1 cells up to 100 ug/ml 48 hrs by resazurin dye based assay; assay type: functional, cell-based; procedure, shortened: as §5
Saccharomyces cerevisiae [7] = experiment: Antifungal activity against Saccharomyces cerevisiae ATCC 9763 up to 100 ug/ml 48 hrs by bromocresol green dye based assay; assay type: functional, organism-based; procedure, shortened: as §1
Bacillus spizizenii [8] = experiment: Antibacterial activity against Bacillus subtilis ATCC 6633 up to 100 ug/ml 48 hrs by resazurin dye based assay; assay type: functional, organism-based; procedure, shortened: as §2
Tritrichomonas suis [9] = experiment: Antiprotozoal activity against Tritrichomonas foetus KV1 up to 100 ug/ml; assay type: functional, organism-based; procedure, shortened: as §3

Row | SMILES | Activity (Escherichia coli) | Activity (Candida albicans) | Activity (Bacillus spizizenii [2]) | Activity (Tritrichomonas suis [3]) | Activity (Mus musculus [5]) | also measured
1 | COc1cc(O)c2c(c1C)[C@H](C)[C@](O)(COC(=O)c1c(C)c(C)c(O)c(C)c1O)OC2=O | inactive | inactive | – | – | – | MIC (Saccharomyces cerevisiae [1]): 50 µg/mL (≈ 112 µM); MIC (Bacillus spizizenii [2]): 25 µg/mL (≈ 56 µM); MIC (Tritrichomonas suis [3]): 50 µg/mL (≈ 112 µM); MIC [4]: 100 µg/mL (≈ 224 µM)
2 | COc1cc(OC)c2c(c1C)[C@](C)(O)[C@H](C)OC2=O | inactive | inactive | inactive | inactive | inactive | –
3 | COC(=O)Nc1nc2cc(C(=O)c3ccccc3)ccc2[nH]1 [MEBENDAZOLE] | – | – | – | – | – | MIC (Tritrichomonas suis [3]): 1.6 µg/mL (≈ 5.42 µM)
4 | COc1cc(O)c2c(c1C)[C@H](C)[C@](O)(CO)OC2=O | inactive | inactive | inactive | inactive | inactive | –
5 | O=c1[nH]cc(F)c(=O)[nH]1 [FLUOROURACIL] | – | – | – | – | – | MIC [4]: 0.8 µg/mL (≈ 6.15 µM)
6 | COc1cc(O)c2c(c1C)[C@H](C)[C@H](CO)OC2=O | inactive | inactive | inactive | inactive | inactive | –
7 | CC1(C)S[C@@H]2[C@H](NC(=O)[C@H](N)c3ccccc3)C(=O)N2[C@H]1C(=O)O [AMPICILLIN] | – | – | – | – | – | MIC (Bacillus spizizenii [2]): 0.4 µg/mL (≈ 1.14 µM)
8 | COc1cc(O)c2c(c1C)[C@H](C)[C@](O)(C[S+](C)[O-])OC2=O (some centres not stated) | inactive | inactive | inactive | inactive | inactive | –
9 | COc1cc(O)cc2c1C(=O)c1c(O)cc(C)cc1C2=O [QUESTIN] | inactive | inactive | – | – | – | Activity (Mus musculus [6]): inactive; Activity (Saccharomyces cerevisiae [7]): inactive; MIC (Tritrichomonas suis [3]): 12.5 µg/mL (≈ 44 µM); Activity (Bacillus spizizenii [8]): inactive
10 | Cc1c(O)cc(O)c2c1[C@H](C)[C@](O)(CO)OC2=O | inactive | inactive | inactive | inactive | inactive | –
11 | Clc1ccccc1C(c1ccccc1)(c1ccccc1)n1ccnc1 [CLOTRIMAZOLE] | – | – | – | – | – | MIC (Saccharomyces cerevisiae [1]): 0.2 µg/mL (≈ 0.58 µM)
12 | COc1cc(O)c2c(c1C)[C@H](C)[C@](O)(COC(=O)c1c(O)cc(O)c(C)c1C)OC2=O | inactive | inactive | – | – | – | Activity (Tritrichomonas suis [9]): inactive; MIC (Bacillus spizizenii [2]): 50 µg/mL (≈ 116 µM); MIC [4]: 100 µg/mL (≈ 231 µM)
13 | COc1cc(O)c2c(c1C)[C@H](C)[C@](O)(CSCC(O)C(=O)O)OC2=O (some centres not stated) | inactive | inactive | inactive | inactive | inactive | –
14 | COc1cc(O)c2c(c1C)[C@](C)(O)[C@H](C)OC2=O | inactive | inactive | inactive | inactive | inactive | –
15 | COc1cc(O)c2c(c1C)[C@H](C)[C@](O)(COC(=O)c1c(C)cc3c(c1O)C(=O)c1c(O)cc(O)cc1C3=O)OC2=O | inactive | inactive | – | – | – | Activity (Saccharomyces cerevisiae [7]): inactive; MIC (Bacillus spizizenii [2]): 25 µg/mL (≈ 44.3 µM); MIC (Tritrichomonas suis [3]): 12.5 µg/mL (≈ 22.1 µM); MIC [4]: 100 µg/mL (≈ 177 µM)
